{"source": "paper PMC7216793", "about": "(Molecular pharmaceutics, 2020)", "key": {"[1]": {"details": "earlier work, no reference given; cited from earlier work"}, "[2]": {"details": "28 day dosing of 100 mg/kg; cited from earlier work"}, "[3]": {"test": "logD oct/wat at different pH", "format": "physicochemical", "details": "1-octanol/buffered water, 24 h", "how_it_was_run": "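Shake-flask partition of the closed form. 200 μL of 2.5 mM in 1-octanol was added to 300 μL water-saturated octanol and 500 μL octanol-saturated buffer (pH 1–9). Vials were shaken overnight and left 1 h to separate. Aliquots of each layer were diluted in octanol or buffer and read at 270 nm (isosbestic). Concentrations came from per-phase calibration curves. Run in triplicate.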"}, "[4]": {"test": "pharmacokinetic study in mice: blood, lung and brain concentrations by LC-MS/MS", "format": "in vivo, Swiss Webster mice", "how_it_was_run": "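Six-week-old female Swiss Webster mice (SPF) received closed or open form by intragastric gavage at 25 mg/kg in various vehicles (n = 4). At 60 min, heparinised blood was drawn by cardiac puncture and non-perfused brain and lungs were harvested. Samples were extracted in methanol with internal standard. Both forms were quantified by LC-MS/MS (C18; methanol/water, 0.1% formic acid; positive mode).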"}, "[5]": {"system": "asthmatic mice (ovalbumin sensitized and challenged model)", "details": "cited from earlier work"}, "[6]": {"test": "kinetics of ring opening and closing by UV absorbance at 246 nm", "format": "physicochemical", "details": "UV 246 nm, aqueous 0.1 N HCl", "how_it_was_run": "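Four replicate wells, each with 5 μL of 1 mM closed form plus 75 μL aqueous acid (0.1 N HCl; final 62.5 μM). A246 read every 30 s for 260 min, with a DMSO-containing buffer blank subtracted. Averaged absorbance-time curves (n = 4) were fitted by first-order kinetics to give k and half-life.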"}, "[7]": {"test": "acid titration of basic MIDD0301 solution with 1 N HCl", "format": "physicochemical", "details": "50 μM in 0.1 N NaOH, water with 30 % DMSO; nonlinear regression"}, "[8]": {"test": "kinetics of ring opening and closing by 1H-NMR", "format": "physicochemical", "details": "0.1 N DCl in 50:50 D2O:d6-DMSO"}, "[9]": {"test": "shake flask solubility at different pH, UV at 270 nm", "format": "physicochemical", "details": "24 h shake flask", "how_it_was_run": "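2 mg closed form in 200 μL buffered water was shaken 24 h in a closed vial. It was centrifuged 5 min at 16000 × g and supernatant pH was measured. Three 10 μL aliquots were diluted into 50:50 methanol/25 mM phosphate pH 10 and read at 270 nm. Concentration came from a calibration curve in the same diluent. Three independent measurements per pH.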"}, "[10]": {"system": "airway resistance induced with methacholine", "details": "airway resistance induced with 25 mg/ml methacholine; cited from earlier work"}, "[11]": {"test": "spectrophotometric pH transition", "format": "physicochemical", "details": "absorbance difference at 252 and 292 nm vs pH", "how_it_was_run": "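Closed or open form at 50 μM (1% DMSO), in buffers adjusted to 0.1 M ionic strength with KCl: 50 mM phosphoric acid pH 1–2, 50 mM acetate pH 3–5, 50 mM phosphate pH 6–8, 12.5 mM borate pH 9. After 24 h at rt, spectra were read 230–400 nm, DMSO blank subtracted (two experiments, duplicate). Summed absorbance differences at 252/292 nm vs pH were fitted by nonlinear regression.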"}, "[12]": {"test": "mass spectrometry analysis of pH dependent ratio of closed and open MIDD0301", "format": "physicochemical", "how_it_was_run": "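Closed form at 50 μM in water was brought to pH 1 with 0.1 M HCl. It was then stepped up to pH 9 with 10% ammonium hydroxide, taking an aliquot at each pH. Aliquots stood 24 h at rt, then final pH was measured. Each was infused directly into the MS without LC or added solvent. Closed:open ratio came from peak heights at 414 and 432 m/z.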"}, "[13]": {"details": "oral dosages of 1000 mg/kg; cited from earlier work"}, "ASM": {"system": "ASM", "details": "cited from earlier work"}, "[14]": {"details": "mice, 25 mg/kg oral, 60 min, Entry 1: 2.5 % PEG400, 98 % HPMC (2 % in water), pH 6.1"}, "[15]": {"details": "mice, 25 mg/kg oral, 60 min, Entry 2: 40 % propylene glycol, 60 % HPMC (2 % in water), pH 5.9"}, "[16]": {"details": "mice, 25 mg/kg oral, 60 min, Entry 4: 2.5 % PEG400, 98 % HPMC (2 % in PBS, pH 7.4)"}, "[17]": {"details": "mice, 25 mg/kg oral, 60 min, Entry 4: 2.5 % PEG400, 98 % HPMC (2 % in PBS, pH 7.4), listed as Closed MIDD0301, 25 mg/kg"}, "[18]": {"details": "mice, 25 mg/kg oral, 60 min, Entry 4: 2.5 % PEG400, 98 % HPMC (2 % in PBS, pH 7.4), listed as closed MIDD0301, 25 mg/kg"}, "[19]": {"details": "mice, 25 mg/kg oral, 60 min, Entry 5: pretreatment with omeprazole (30 mg/kg), 2.5 % PEG400, 98 % HPMC (2 % in PBS)"}}, "data": [{"smiles": "C[C@H]1N=C(c2ccccc2F)c2cc(Br)ccc2-n2cnc(C(=O)O)c21", "note": "[MIDD0301]", "values": [{"measurement": "oral dosage required to achieve pharmacological effects", "setting": "[1]", "value": 50, "unit": "mg/kg"}, {"measurement": "humoral immune response to T-dependent antigen dinitrophenyl-keyhole limpet haemocyanin", "setting": "[2]", "value": "no change"}, {"measurement": "signs of toxicity", "setting": "[2]", "value": "no signs of toxicity"}, {"measurement": "pH range of highest concentration in 1-octanol", "setting": "[3]", "value": "2–5"}, {"measurement": "percentage of open MIDD0301 in comparison to closed MIDD0301", "setting": "[4]; all biological samples, all formulations", "value": "≤ 4", "unit": "%"}, {"measurement": "Concentration of closed MIDD0301, Brain", "setting": "[4]; [14]", "value": "87 ± 27", "unit": "nM"}, {"measurement": "Concentration of open MIDD0301, Blood", "setting": "[4]; [14]", "value": "9 ± 3", "unit": "nM"}, {"measurement": "Concentration of open MIDD0301, Brain", "setting": "[4]; [14]", "value": "3 ± 1", "unit": "nM"}, {"measurement": "Concentration of open MIDD0301, Lung", "setting": "[4]; [14]", "value": "5 ± 2", "unit": "nM"}, {"measurement": "open MIDD0301, % of closed MIDD0301, Blood", "setting": "[4]; [14]", "value": 3, "unit": "%"}, {"measurement": "open MIDD0301, % of closed MIDD0301, Brain", "setting": "[4]; [14]", "value": 2, "unit": "%"}, {"measurement": "open MIDD0301, % of closed MIDD0301, Lung", "setting": "[4]; [14]", "value": 2, "unit": "%"}, {"measurement": "concentration of open MIDD0301 as % of closed MIDD0301, all samples", "setting": "[4]; mice, 25 mg/kg oral, 60 min, Entry 1, blood, lung, brain", "value": "2–3%"}, {"measurement": "Concentration of closed MIDD0301, Brain", "setting": "[4]; [15]", "value": "104 ± 42", "unit": "nM"}, {"measurement": "Concentration of open MIDD0301, Blood", "setting": "[4]; [15]", "value": "6 ± 2", "unit": "nM"}, {"measurement": "Concentration of open MIDD0301, Brain", "setting": "[4]; [15]", "value": "3 ± 1", "unit": "nM"}, {"measurement": "Concentration of open MIDD0301, Lung", "setting": "[4]; [15]", "value": "9 ± 2", "unit": "nM"}, {"measurement": "open MIDD0301, % of closed MIDD0301, Blood", "setting": "[4]; [15]", "value": 3, "unit": "%"}, {"measurement": "open MIDD0301, % of closed MIDD0301, Brain", "setting": "[4]; [15]", "value": 3, "unit": "%"}, {"measurement": "open MIDD0301, % of closed MIDD0301, Lung", "setting": "[4]; [15]", "value": 2, "unit": "%"}, {"measurement": "Concentration of closed MIDD0301, Brain", "setting": "[4]; [16]", "value": "130 ± 24", "unit": "nM"}, {"measurement": "Concentration of open MIDD0301, Blood", "setting": "[4]; [16]", "value": "18 ± 14", "unit": "nM"}, {"measurement": "Concentration of open MIDD0301, Brain", "setting": "[4]; [16]", "value": "4 ± 3", "unit": "nM"}, {"measurement": "Concentration of open MIDD0301, Lung", "setting": "[4]; [16]", "value": "28 ± 19", "unit": "nM"}, {"measurement": "open MIDD0301, % of closed MIDD0301, Blood", "setting": "[4]; [16]", "value": 4, "unit": "%"}, {"measurement": "open MIDD0301, % of closed MIDD0301, Brain", "setting": "[4]; [16]", "value": 3, "unit": "%"}, {"measurement": "open MIDD0301, % of closed MIDD0301, Lung", "setting": "[4]; [16]", "value": 2, "unit": "%"}, {"measurement": "Concentration of closed MIDD0301, Blood", "setting": "[4]; [17]", "value": "413 ± 116", "unit": "nM"}, {"measurement": "Concentration of closed MIDD0301, Lung", "setting": "[4]; [17]", "value": "1745 ± 1121", "unit": "nM"}, {"measurement": "Concentration of closed MIDD0301, Blood", "setting": "[4]; [18]", "value": 413, "unit": "nM"}, {"measurement": "Concentration of closed MIDD0301, Lung", "setting": "[4]; [18]", "value": 2046, "unit": "nM"}, {"measurement": "Concentration of closed MIDD0301, Blood", "setting": "[4]; [19]", "value": "516 ± 180", "unit": "nM"}, {"measurement": "Concentration of closed MIDD0301, Brain", "setting": "[4]; [19]", "value": "159 ± 33", "unit": "nM"}, {"measurement": "Concentration of closed MIDD0301, Lung", "setting": "[4]; [19]", "value": "2046 ± 1155", "unit": "nM"}, {"measurement": "Concentration of open MIDD0301, Blood", "setting": "[4]; [19]", "value": "20 ± 8", "unit": "nM"}, {"measurement": "Concentration of open MIDD0301, Brain", "setting": "[4]; [19]", "value": "4 ± 2", "unit": "nM"}, {"measurement": "Concentration of open MIDD0301, Lung", "setting": "[4]; [19]", "value": "32 ± 21", "unit": "nM"}, {"measurement": "open MIDD0301, % of closed MIDD0301, Blood", "setting": "[4]; [19]", "value": 4, "unit": "%"}, {"measurement": "open MIDD0301, % of closed MIDD0301, Brain", "setting": "[4]; [19]", "value": 3, "unit": "%"}, {"measurement": "open MIDD0301, % of closed MIDD0301, Lung", "setting": "[4]; [19]", "value": 2, "unit": "%"}, {"measurement": "MIDD0301 in non-perfused brain as % of lung concentration", "setting": "[4]; mice, oral, under these specific conditions (Conclusions)", "value": "less than 10%"}, {"measurement": "IL-17A, IL-4 and TNFα in the lungs", "setting": "[5]; asthmatic mice", "value": "reduction"}, {"measurement": "airway hyperresponsiveness to methacholine challenge", "setting": "[5]; oral 100 mg/kg", "value": "reduced airway hyperresponsiveness"}, {"measurement": "eosinophil, CD4+ T cell and macrophage numbers in the lungs", "setting": "[5]; oral 100 mg/kg", "value": "reduced"}, {"measurement": "kacid, conversion of closed to open MIDD0301", "setting": "[6]; 62.5 μM", "value": 0.142, "unit": "min⁻¹"}, {"measurement": "half-life in 0.1 N HCl", "setting": "[6]", "value": 4.8, "unit": "min"}, {"measurement": "pH of inflection, acid titration", "setting": "[7]", "value": 4.69}, {"measurement": "kacid, conversion of closed to open MIDD0301", "setting": "[8]; 2.4 mM, pseudo first order", "value": 0.050, "unit": "min⁻¹"}, {"measurement": "half-life of ring opening", "setting": "[8]", "value": 13.7, "unit": "min"}, {"measurement": "aqueous solubility", "setting": "[9]; neutral pH", "value": "> 3000", "unit": "µg/mL"}, {"measurement": "aqueous solubility", "setting": "[9]; pH 3.9", "value": "< 100", "unit": "µg/mL"}, {"measurement": "nebulized dose sufficient to overcome airway resistance", "setting": "[10]", "value": 0.8, "unit": "mg/kg"}, {"measurement": "pH of the spectrophotometric transition", "setting": "[11]", "value": 4.34}, {"measurement": "closed MIDD0301 remaining by MS", "setting": "[12]; 0.1 N HCl, after 24 h", "value": 10, "unit": "%"}, {"measurement": "open MIDD0301 share by MS", "setting": "[12]; pH 6, after 24 h", "value": 17, "unit": "%"}, {"measurement": "open MIDD0301 share by MS", "setting": "[12]; pH 7 and higher, 24 h", "value": 2, "unit": "%"}, {"measurement": "calculated equilibrium pH (equal peak heights of closed and open form)", "setting": "[12]; water, 24 h, MS 414 vs 432 m/z", "value": 4.3}, {"measurement": "pH range in which the equilibrium between open and closed form was observed", "setting": "[12]; water, MS", "value": "4–5"}, {"measurement": "CNS effects in sensorimotor studies", "setting": "[13]", "value": "no CNS effects"}]}, {"smiles": "CC(C)c1cccc(C(C)C)c1O", "note": "[propofol]", "values": [{"measurement": "effect on airway smooth muscle", "setting": "ASM", "value": "relaxed ASM"}]}]}
